Data on two compounds can be found in ChEMBL document CHEMBL1147356, “Structure and stereochemistry of pectinolides A-C, novel antimicrobial and cytotoxic 5,6-dihydro-alpha-pyrones from Hyptis pectinata” (1993).

In general, MIC refers to the lowest concentration found to suppress growth.

In one assay the test system is ZR-75-1. Kind of assay: Cytotoxicity against human ZR-75-1 cells after 72 hrs by sulforhodamine B assay. Type of assay: functional. The settings on record: ZR-75-1, 72 h, read-out: ED50 (the source's name). The method in brief: (§1)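 Log-phase cells treated with five sample concentrations (20.0–0.032 μg/ml) in DMSO for 72 h at 37°, 5% CO₂, 100% humidity. Sulforhodamine B staining quantified cells per well; results given as ED50.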

Assay [1] is described as follows: Cytotoxicity against human BC1 cells after 72 hrs by sulforhodamine B assay. It counts as functional. The settings on record: BC1, 72 h, read-out: ED50 (the source's name). Put shortly: as §1
Background: Sulforhodamine B stains cellular protein and so reports cell mass.

A short description of assay [2]: Cytotoxicity against vinblastine-resistant human KBV1 cells after 72 hrs by sulforhodamine B assay. The conditions noted are these: KB-V1, 72 h, read-out: ED50 (the source's name). Type of assay: functional. The method in brief:
as §1

In another assay the test system is SK-MEL-2. Kind of assay: Cytotoxicity against human SK-MEL-2 cells after 72 hrs by sulforhodamine B assay. It counts as functional. The settings on record: SK-MEL-2, 72 h, read-out: ED50 (the source's name). Put shortly:
as §1

Another assay has as its system LNCaP. Kind of assay: Cytotoxicity against human LNCAP cells after 72 hrs by sulforhodamine B assay. It counts as functional. The conditions noted are these: read-out: ED50 (the source's name). Put shortly:
as §1

Another assay concerns KB. The assay can be described thus: Cytotoxicity against human KB cells after 72 hrs by sulforhodamine B assay. It counts as functional. The conditions noted are these: read-out: ED50 (the source's name). The method in brief: as §1
Another assay has as its system A-431. Kind of assay: Cytotoxicity against human A431 cells after 72 hrs by sulforhodamine B assay. It counts as functional. The settings on record: A-431, 72 h, read-out: ED50 (the source's name). The method in brief:
as §1

Assay [3] deals with Bacillus subtilis. The assay can be described thus: Antibacterial activity against Bacillus subtilis ATCC 6633 at < 100 ug/ml after 24 hrs at 37 degC by agar hole-plate diffusion assay. Type of assay: functional, organism-based.
A short description of assay [4]: Cytotoxicity against human LUC1 cells after 48 hrs by sulforhodamine B assay. Type of assay: functional. The settings on record: LUC1, 48 h, read-out: ED50 (the source's name). The method in brief: (§2)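 Log-phase cells exposed to five concentrations (20.0–0.032 μg/ml) of sample in DMSO for 48 h at 37°, 5% CO₂, 100% humidity. Cell quantity per well determined by sulforhodamine B staining; ED50 reported.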

Another assay deals with HT-1080. Kind of assay: Cytotoxicity against human HT1080 cells after 48 hrs by sulforhodamine B assay. It counts as functional. The settings on record: HT-1080, 48 h, read-out: ED50 (the source's name). The method in brief:
as §2

Assay [5] concerns Staphylococcus aureus. The assay can be described thus: Antibacterial activity against Staphylococcus aureus ATCC 6538 at < 100 ug/ml after 24 hrs at 37 degC by agar hole-plate diffusion assay. Type of assay: functional, organism-based.
The test system of another assay is P388. The assay can be described thus: Cytotoxicity against mouse P388 cells after 48 hrs by sulforhodamine B assay. Type of assay: functional. The settings on record: P388, 48 h, read-out: ED50 (the source's name). The method in brief:
as §2

Assay [6] has as its system Candida albicans. Kind of assay: Antifungal activity against Candida albicans ATCC 10231 at < 100 ug/ml after 24 hrs at 25 degC by agar hole-plate diffusion assay. It counts as functional, organism-based.
For assay [7], the system named is Pseudomonas aeruginosa. Kind of assay: Antibacterial activity against Pseudomonas aeruginosa ATCC 9027 by agar diffusion technique. Type of assay: functional.
Assay [8] concerns Staphylococcus aureus. The assay can be described thus: Antibacterial activity against Staphylococcus aureus ATCC 6538 after overnight incubation at 37 degC by twofold serial dilution technique. Type of assay: functional. Put shortly:
(§3)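 Twofold broth dilution MIC. Sample at 1 mg/ml in MeOH-H2O (1:1), 0.5 ml added to 4.5 ml nutrient broth, then doubling dilutions from 100 to 0.2 μg/ml. Each tube inoculated to 10⁶ organisms/ml final. Duplicate per organism, with solvent and streptomycin control broths.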

Assay [9] concerns Escherichia coli. Kind of assay: Antibacterial activity against Escherichia coli ATCC 8739 by agar diffusion technique. It counts as functional.
The test system of assay [10] is Candida albicans. Kind of assay: Antifungal activity against Candida albicans ATCC 10231 by agar diffusion technique. Type of assay: functional. (In general: Agar diffusion results depend on both activity and mobility in agar.)
The subject of assay [11] is Pseudomonas aeruginosa. Kind of assay: Antibacterial activity against Pseudomonas aeruginosa ATCC 9027 at < 100 ug/ml after 24 hrs at 37 degC by agar hole-plate diffusion assay. It counts as functional, organism-based.
Assay [12] has as its system Bacillus subtilis. Kind of assay: Antibacterial activity against Bacillus subtilis ATCC 6633 after overnight incubation at 37 degC by twofold serial dilution technique. Type of assay: functional. The method in brief: as §3
For assay [13], the system named is Bacillus subtilis. Kind of assay: Antibacterial activity against Bacillus subtilis ATCC 6633 at 1 mg/ml after 24 hrs at 37 degC by agar hole-plate diffusion assay. Type of assay: functional. The settings on record: ATCC 6633, 24 h, read-out: IZ. Put shortly:
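Agar hole-plate diffusion. Agar plates (15 ml) seeded with 1 ml overnight broth culture (10⁶ bacteria/ml); 11 mm holes filled with 100 μl of pure compound at 1 mg/ml. Streptomycin sulfate (1 mg/ml) as positive control. Duplicate per organism, 24 h at 37°. Inhibition zone diameters measured.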

Assay [14] concerns Escherichia coli. The assay can be described thus: Antibacterial activity against Escherichia coli ATCC 8739 at < 100 ug/ml after 24 hrs at 37 degC by agar hole-plate diffusion assay. Type of assay: functional, organism-based.

In brackets after ≈: the same amount, converted by molar mass. Activity calls are given as the source filed them. No cut-off for these calls is given here. Where only a bound is given, the exact number is not on record here.

`CCCC[C@H](OC(C)=O)[C@@H](OC(C)=O)[C@H](OC(C)=O)[C@H]1CC=CC(=O)O1` [BORONOLIDE]: the EC50 in the assay on ZR-75-1 worked out at 8.7 µg/mL (≈ 23.5 µM); in assay [1] it was 2.8 µg/mL (≈ 7.56 µM); in assay [2], 8.6 µg/mL (≈ 23.2 µM); with SK-MEL-2 it was 3.3 µg/mL (≈ 8.91 µM); in the assay on LNCaP, 3.2 µg/mL (≈ 8.64 µM); in the assay on KB, 4 µg/mL (≈ 10.8 µM). Besides, the EC50 in the assay on A-431 worked out at 6.5 µg/mL (≈ 17.5 µM); in assay [4], 3.9 µg/mL (≈ 10.5 µM); in the assay on HT-1080, 4.5 µg/mL (≈ 12.1 µM); with P388, 1 µg/mL (≈ 2.7 µM). For the same compound, the result in the assay with Bacillus subtilis [3] and in the assay on Staphylococcus aureus [5] was inactive.
In the case of `CC(=O)O[C@H](/C=C\[C@H]1CC=CC(=O)O1)C[C@@H](OC(C)=O)[C@H](C)OC(C)=O` [HYPTOLIDE], the EC50 with ZR-75-1 came out at 6.4 µg/mL (≈ 17.4 µM); in assay [1] it was 2.4 µg/mL (≈ 6.51 µM); in assay [2], 4.5 µg/mL (≈ 12.2 µM); in the assay with SK-MEL-2, 12.2 µg/mL (≈ 33.1 µM); with LNCaP, 7.5 µg/mL (≈ 20.4 µM); in the assay on KB, 3.6 µg/mL (≈ 9.77 µM). The EC50 with A-431 was found to be 3.7 µg/mL (≈ 10 µM); in assay [4], 4.9 µg/mL (≈ 13.3 µM); in the assay on HT-1080, 9.6 µg/mL (≈ 26.1 µM); in the assay with P388, 1.6 µg/mL (≈ 4.34 µM). Besides, the outcome in the assay on Candida albicans [6], in the assay on Bacillus subtilis [3], with Pseudomonas aeruginosa [11], in the assay on Staphylococcus aureus [5] and in the assay on Escherichia coli [14] was inactive. In addition, the MIC against Pseudomonas aeruginosa [7] was over 500 µg/mL; against Staphylococcus aureus [8], over 100 µg/mL; in the assay with Escherichia coli [9] it was over 500 µg/mL; in the assay on Candida albicans [10], over 500 µg/mL; with Bacillus subtilis [12] it was 100 µg/mL (≈ 271 µM). Besides, the zone of inhibition at 1000 µg/mL in the assay on Bacillus subtilis [13] was found to be 5 mm.
